In ChEMBL document CHEMBL5303300, “EUbOPEN Chemogenomics Library - Multiplex” (2023):
Several values for one entry are separate records, joined by “and”; a condition that tells them apart may be missing. Identical values can stand only once.

System: HEK-293T
Assay: Multiplex assay against HEK293T
Assay type: toxicity, cell-based
Conditions: human, number of replicates 2
In short: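 Cells were classed with CellPathfinder machine-learning gating, first as Hoechst high-intensity objects or normal cells, then (normal cells) as healthy, pyknosed or fragmented nuclei, and finally (pyknosed cells) as mitotic or apoptotic. Staining of live cells at seeding used Hoechst33342, BioTracker Green Microtubule Cytoskeleton Dye, MitoTracker Red and Annexin V Alexa Fluor 680, with imaging on a CQ1 microscope at 37°C and 5% CO2 after compound addition. Tubulin, mitochondrial-mass and membrane-permeability phenotypes are per cents of healthy-nucleus cells.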

[1] = 12 h, 1 µM, compound concentration 1 uM
[2] = 12 h, 10 µM, compound concentration 10 uM
[3] = 24 h, 1 µM, compound concentration 1 uM
[4] = 24 h, 10 µM, compound concentration 10 uM
[5] = 48 h, 1 µM, compound concentration 1 uM
[6] = 48 h, 10 µM, compound concentration 10 uM

Compound: CN(C)CCN(Cc1ccc(-c2ccc(CNCCc3ccccc3)cc2)cc1)C(=O)CCC1CCCC1.Cl.Cl
- Population Apoptotic (%) [1]: 45% and 51%
- Population Fragmented Nuclei (%) [1]: 2% and 1%
- Population Healthy Nuclei (%) [1]: 87% and 86%
- Population Hoechst High Intensity Objects (%) [1]: 6% and 3%
- Population Membrane Permeable-Phenotype (%) [1]: 2%
- Population Mitochondria Different-Phenotype (%) [1]: 34% and 33%
- Population Mitotic Cells (%) [1]: 54% and 48%
- Population Normal (%) [1]: 93% and 96%
- Population Pyknosed Nuclei (%) [1]: 9% and 11%
- Population Tubulin-Different-Phenotype (%) [1]: 86% and 78%
- Total Cell Count [1]: 835 and 591
- Population Apoptotic (%) [2]: 61% and 57%
- Population Fragmented Nuclei (%) [2]: 7% and 4%
- Population Healthy Nuclei (%) [2]: 43% and 42%
- Population Hoechst High Intensity Objects (%) [2]: 28% and 30%
- Population Membrane Permeable-Phenotype (%) [2]: 4% and 1%
- Population Mitochondria Different-Phenotype (%) [2]: 72% and 73%
- Population Mitotic Cells (%) [2]: 38% and 42%
- Population Normal (%) [2]: 71% and 69%
- Population Pyknosed Nuclei (%) [2]: 48% and 52%
- Population Tubulin-Different-Phenotype (%) [2]: 93% and 96%
- Total Cell Count [2]: 396 and 358
- Population Apoptotic (%) [3]: 36%
- Population Fragmented Nuclei (%) [3]: 4% and 6%
- Population Healthy Nuclei (%) [3]: 89% and 85%
- Population Hoechst High Intensity Objects (%) [3]: 6% and 5%
- Population Membrane Permeable-Phenotype (%) [3]: 1%
- Population Mitochondria Different-Phenotype (%) [3]: 17% and 21%
- Population Mitotic Cells (%) [3]: 63%
- Population Normal (%) [3]: 93% and 94%
- Population Pyknosed Nuclei (%) [3]: 6% and 7%
- Population Tubulin-Different-Phenotype (%) [3]: 63% and 61%
- Total Cell Count [3]: 1227 and 899
- Population Apoptotic (%) [4]: 73%
- Population Fragmented Nuclei (%) [4]: 5%
- Population Healthy Nuclei (%) [4]: 42% and 36%
- Population Hoechst High Intensity Objects (%) [4]: 31% and 39%
- Population Membrane Permeable-Phenotype (%) [4]: 3% and 1%
- Population Mitochondria Different-Phenotype (%) [4]: 80% and 84%
- Population Mitotic Cells (%) [4]: 26%
- Population Normal (%) [4]: 68% and 60%
- Population Pyknosed Nuclei (%) [4]: 51% and 57%
- Population Tubulin-Different-Phenotype (%) [4]: 89% and 95%
- Total Cell Count [4]: 357 and 312
- Population Apoptotic (%) [5]: 15% and 20%
- Population Fragmented Nuclei (%) [5]: 12% and 9%
- Population Healthy Nuclei (%) [5]: 84% and 86%
- Population Hoechst High Intensity Objects (%) [5]: 8%
- Population Membrane Permeable-Phenotype (%) [5]: 4% and 5%
- Population Mitochondria Different-Phenotype (%) [5]: 0% and 2%
- Population Mitotic Cells (%) [5]: 84% and 79%
- Population Normal (%) [5]: 91%
- Population Pyknosed Nuclei (%) [5]: 3% and 4%
- Population Tubulin-Different-Phenotype (%) [5]: 21% and 25%
- Total Cell Count [5]: 3014 and 1979
- Population Apoptotic (%) [6]: 88% and 79%
- Population Fragmented Nuclei (%) [6]: 9% and 5%
- Population Healthy Nuclei (%) [6]: 30% and 28%
- Population Hoechst High Intensity Objects (%) [6]: 33% and 40%
- Population Membrane Permeable-Phenotype (%) [6]: 1% and 0%
- Population Mitochondria Different-Phenotype (%) [6]: 82% and 91%
- Population Mitotic Cells (%) [6]: 11% and 20%
- Population Normal (%) [6]: 66% and 59%
- Population Pyknosed Nuclei (%) [6]: 60% and 65%
- Population Tubulin-Different-Phenotype (%) [6]: 84% and 93%
- Total Cell Count [6]: 318 and 281
